Data set [1] has as its system C13. Nature of the data set: In vitro cytotoxicity against C13 tumor cell line. The data set is classed as functional, cell-based. The conditions noted are these: Homo sapiens. In outline: (§1)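 Cisplatin-resistant C13* human ovarian adenocarcinoma cells, kept in RPMI 1640 with 10% heat-inactivated FCS and 2 mM L-glutamine, seeded and treated 24 h later with graded concentrations for 24 h. Viability by MTT (4 h, 37 °C; DMSO solubilization; 570 nm, reference 630 nm). IC50 with 95% confidence limits by Litchfield–Wilcoxon; three experiments in triplicate.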

Data set [2] can be described thus: Compound was tested for toxicity induced in human monocyte. Put shortly:
(§2)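 Adherent human peripheral blood mononuclear cells (Ficoll-isolated, 2 h adhesion at 37 °C, nonadherent cells washed off) exposed 24 h to 25, 50, 100 μM test agent, triplicate wells per dose. Medium then replaced with C13* ovarian carcinoma cells (2 × 10³/well), cocultured 24 h, lysis read by MTT. IC50 with 95% confidence limits by Litchfield–Wilcoxon; three experiments in triplicate.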

The nature of data set [3]: Compound was tested for toxicity induced in murine macrophage. The conditions noted are these: Mus musculus. Put shortly:
(§3)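 Resident mouse peritoneal cells recovered by PBS–heparin (10 U/mL) lavage, adhered 2 h at 37 °C in RPMI 1640 + 5% FCS. Macrophages plated at 1 × 10⁴/well with graded drug concentrations for 24 h (triplicate wells). C13* cells (2 × 10³/well) then added, cocultured 24 h, MTT read-out. Specific cytotoxicity = [OD(macrophages+C13*) − OD(macrophages)]/OD(C13*). IC50 with 95% limits by Litchfield–Wilcoxon.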

For another data set, the species on record is Homo sapiens. Nature of the data set: Potency ratio as the ratio of IC50 of DMXXA against human monocytes to that of the IC50 against human monocytes. The data set is classed as ADME.
The species named for a further data set is Mus musculus. Nature of the data set: Potency ratio as the ratio of IC50 of DMXXA against murine macrophages to that of the IC50 against murine macrophages. The data set is classed as ADME.
A short description of data set [4]: Potency ratio against macrophages. It is filed as ADME.
Data set [5] is described as follows: Compound was tested for toxicity induced in murine macrophage; b indicates Not detected. The conditions noted are these: mouse. In outline:
as §3

Data set [6] has as its system C13. Nature of the data set: In vitro cytotoxicity against C13 tumor cell line; Not detected. The data set is classed as functional, cell-based, Homo sapiens. Put shortly: as §1
Data set [7] can be described thus: Compound was tested for toxicity induced in human monocyte; b indicates Not detected. Put shortly:
as §2

Each structure is given as a SMILES string.

Consider `C=CCOc1ccc2c(=O)c3cccc(CC(=O)OC)c3oc2c1`, for which the figures for the IC50 (with C13 [1]; in data set [2]; in [3]) were 509 µM, 114 µM and 61.6 µM, respectively. Moreover, the Potency ratio came to 0.8 in the data set filed under Homo sapiens, 3.4 in the data set filed under Mus musculus and 0.5 in [4].

Take `CC1(C)Cc2c(ccc3c(=O)c4cccc(CC(=O)O)c4oc23)O1`: the 50% inhibitory concentration (IC50) in the data set with C13 [1] came to 604 µM; in data set [2] it was 172 µM; in data set [3] it was 220 µM. The Potency ratio came to 0.8 in the data set listed under Homo sapiens, 0.9 in the data set filed under Mus musculus and 1.3 in data set [4].

`C=C(C)COc1ccc2c(=O)c3cccc(CC(=O)OC)c3oc2c1C`: the IC50 stood at 488 µM with C13 [1] and 84.6 µM in data set [2]. Also, the Potency ratio entry in data set [5] is given as “Not detected”.

Take `CC(C)=CCOc1ccc2c(=O)c3cccc(CC(=O)O)c3oc2c1`: the IC50 amounted to 626 µM with C13 [1], 64.2 µM in data set [2] and 264 µM in [3]. In addition, the Potency ratio is on record as 2.1 in the data set listed under Homo sapiens, 0.8 in the data set filed under Mus musculus and 4.1 in data set [4].

Take `COC(=O)Cc1cccc2c(=O)c3ccc(OCC=C(C)C)c(C)c3oc12`: the IC50 in the data set on C13 [1] turned out to be 702 µM; in data set [2] it was 73.6 µM; in data set [3], 224 µM. In addition, the Potency ratio in the data set listed under Homo sapiens was 1.8; in the data set filed under Mus musculus it was 1; in data set [4], 3.

As for `COC(=O)Cc1cccc2c(=O)c3ccc4c(c3oc12)C=CC(C)(C)O4`, the concentration for half-maximal inhibition (IC50) result was “Not detected” in the data set on C13 [6], 53.5 µM in data set [2] and 30.5 µM in data set [3]. Besides, the Potency ratio is on record as 2.5 in the data set listed under Homo sapiens, 6.9 in the data set filed under Mus musculus and 0.6 in data set [4].

For `C=C(C)COc1ccc2c(=O)c3cccc(CC(=O)O)c3oc2c1C`, the concentration for half-maximal inhibition (IC50) in the data set with C13 [1] is 443 µM; in data set [2], 86.2 µM; in [3] it was 77.3 µM. For the same compound, the Potency ratio in the data set filed under Homo sapiens is listed as 1.6; in the data set listed under Mus musculus it was 2.7; in [4] it was 0.9.

Take `C#CCOc1ccc2c(=O)c3cccc(CC(=O)OC)c3oc2c1C`: the half-maximal inhibitory concentration (IC50) in the data set with C13 [1] is 410 µM; in data set [7], “Not detected”; in data set [3], 372 µM. Besides, the Potency ratio in the data set listed under Mus musculus stood at 0.6.

As to `COC(=O)Cc1cccc2c(=O)c3ccc4c(c3oc12)CC(C)O4` (stereo not drawn), the concentration for half-maximal inhibition (IC50) entry with C13 [6] was “Not detected”; in [2] it was 67.3 µM; in data set [3], 82.8 µM. Further, the Potency ratio was found to be 2 in the data set listed under Homo sapiens, 2.5 in the data set filed under Mus musculus and 1.2 in [4].

In the case of `C=CCOc1ccc2c(=O)c3cccc(CC(=O)O)c3oc2c1`, the concentration for half-maximal inhibition (IC50) with C13 [1] is 510 µM; in [7], “Not detected”; in data set [3], 218 µM. Besides, the Potency ratio in the data set listed under Mus musculus was 1.

For `CC1Cc2c(ccc3c(=O)c4cccc(CC(=O)O)c4oc23)O1` (stereo not drawn), the concentration for half-maximal inhibition (IC50) in the data set on C13 [1] worked out at 711 µM; in data set [2], 178 µM; in data set [3], 157 µM. Moreover, the figures for the Potency ratio (in the data set filed under Homo sapiens; in the data set listed under Mus musculus; in data set [4]) were 0.7, 1.3 and 0.9, respectively.

In the case of `COC(=O)Cc1cccc2c(=O)c3ccc4c(c3oc12)CC(C)(C)O4`, the results for the IC50 (with C13 [1]; in data set [2]; in data set [3]) were 549 µM, 73.7 µM and 201 µM, respectively. Besides, the values for the Potency ratio (in the data set filed under Homo sapiens; in the data set filed under Mus musculus; in [4]) were 1.8, 1 and 2.7, respectively.

As to `Cc1cc2c(ccc3c(=O)c4cccc(CC(=O)O)c4oc32)o1`, the half-inhibitory concentration (IC50) entry with C13 [6] is “Not detected”; in [7], “Not detected”; in [3] it was 42 µM. Further, the Potency ratio in the data set filed under Mus musculus came to 5.

With `CC1(C)C=Cc2c(ccc3c(=O)c4cccc(CC(=O)O)c4oc23)O1`, the 50% inhibitory concentration (IC50) was found to be 726 µM with C13 [1], 259 µM in data set [2] and 45.1 µM in data set [3]. The Potency ratio in the data set listed under Homo sapiens is 0.5; in the data set filed under Mus musculus it was 4.7; in data set [4] it was 0.2.

As for `CC1(C)CCc2c(ccc3c(=O)c4cccc(CC(=O)O)c4oc23)O1`, the values for the IC50 entry (with C13 [6]; in data set [2]; in data set [3]) were “Not detected”, 108 µM and 71.5 µM, respectively. Moreover, the Potency ratio in the data set listed under Homo sapiens was 1.2; in the data set filed under Mus musculus it was 2.9; in data set [4] it was 0.7.

Regarding `COC(=O)Cc1cccc2c(=O)c3ccc4oc(C)cc4c3oc12`, the half-maximal inhibitory concentration (IC50) result was “Not detected” in the data set on C13 [6], “Not detected” in data set [7] and 80.9 µM in data set [3]. For the same compound, in the data set listed under Mus musculus, the Potency ratio came to 2.6.

As to `Cc1ccc2c(=O)c3cccc(CC(=O)O)c3oc2c1C` [VADIMEZAN], the values for the IC50 (in the data set on C13 [1]; in data set [2]; in [3]) were 615 µM, 135 µM and 211 µM, respectively.

Broadly, the IC50 is the concentration needed to halve the response being measured.

Values taken from ChEMBL document CHEMBL1135640, “Synthesis and antitumor activity of new derivatives of xanthen-9-one-4-acetic acid” (J Med Chem, 2002).
